{"source": "ChEMBL document CHEMBL5042469", "about": "“Unique Molecular Interaction with the Histone Deacetylase 6 Catalytic Tunnel: Crystallographic and Biological Characterization of a Model Chemotype” (J Med Chem, 2021)", "key": {"[1]": {"biological_target": "T1, Protein deacetylase HDAC6 (Homo sapiens) (UniProt Q9UBN7)", "T1 sequence (whole entry)": "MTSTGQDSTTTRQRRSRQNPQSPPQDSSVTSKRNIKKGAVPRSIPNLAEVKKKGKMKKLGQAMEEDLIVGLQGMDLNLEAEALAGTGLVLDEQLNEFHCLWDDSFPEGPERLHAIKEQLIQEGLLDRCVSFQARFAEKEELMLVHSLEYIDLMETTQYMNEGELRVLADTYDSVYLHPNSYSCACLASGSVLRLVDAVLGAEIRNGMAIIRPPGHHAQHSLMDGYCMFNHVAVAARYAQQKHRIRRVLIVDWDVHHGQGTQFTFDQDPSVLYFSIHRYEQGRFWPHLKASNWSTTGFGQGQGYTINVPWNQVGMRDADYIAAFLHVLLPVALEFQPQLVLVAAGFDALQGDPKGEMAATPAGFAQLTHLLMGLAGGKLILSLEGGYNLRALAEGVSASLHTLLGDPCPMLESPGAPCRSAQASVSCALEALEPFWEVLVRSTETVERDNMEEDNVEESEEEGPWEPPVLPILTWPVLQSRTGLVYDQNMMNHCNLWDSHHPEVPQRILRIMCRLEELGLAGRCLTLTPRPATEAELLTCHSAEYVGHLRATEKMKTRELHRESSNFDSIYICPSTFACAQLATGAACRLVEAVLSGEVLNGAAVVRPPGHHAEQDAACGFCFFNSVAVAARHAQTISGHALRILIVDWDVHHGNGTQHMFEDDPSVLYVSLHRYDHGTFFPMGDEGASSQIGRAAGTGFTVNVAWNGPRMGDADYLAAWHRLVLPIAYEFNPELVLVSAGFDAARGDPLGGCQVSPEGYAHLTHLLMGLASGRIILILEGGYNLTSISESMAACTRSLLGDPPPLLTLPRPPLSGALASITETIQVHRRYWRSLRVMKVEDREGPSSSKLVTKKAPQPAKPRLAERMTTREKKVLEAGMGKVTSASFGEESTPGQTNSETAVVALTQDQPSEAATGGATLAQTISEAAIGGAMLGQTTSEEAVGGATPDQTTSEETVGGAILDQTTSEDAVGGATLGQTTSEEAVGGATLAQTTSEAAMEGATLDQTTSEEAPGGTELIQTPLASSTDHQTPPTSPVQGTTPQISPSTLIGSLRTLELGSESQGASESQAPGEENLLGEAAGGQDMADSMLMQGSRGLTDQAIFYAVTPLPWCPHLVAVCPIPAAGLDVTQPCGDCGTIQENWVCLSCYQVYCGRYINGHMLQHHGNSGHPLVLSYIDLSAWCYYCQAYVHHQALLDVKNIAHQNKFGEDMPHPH", "assay": "Inhibition of HDAC6 in human HeLa cells assessed as acetylation of alpha tubulin accumulation at 0.1 uM by DAPI staining based immunofluorescent assay", "assay_type": "cell-based", "summary_of_the_method": "(§1)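 HeLa cells plated to sub-confluency and treated after 24 h with compound at 0.1 or 2 μM for 6 h; DMSO served as vehicle control. Cells were fixed (4% formaldehyde), permeabilized (1% Triton X-100) and blocked in 5% BSA for 1 h at room temperature. Staining used anti-acetyl-α-tubulin (1:100) plus anti-acetyl-H3 Lys18 (1:50) with DAPI counterstain, then imaging and quantification. Values are the mean of duplicates.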"}, "MM1.S": {"system": "MM1.S", "assay": "Anti-proliferative activity against human MM1.S cells assessed as cell viability measured after 72 hrs by Cell-Titer assay", "assay_type": "functional, cell-based", "summary_of_the_method": "(§2)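 Cells in RPMI-1640 with 10% FBS (AML3 in IMDM with 10% FBS). Cells were plated in 96-well plates, and after 24 h compounds or vehicle (0.5% DMSO) were added. CellTiter-Blue was added after 72 h and fluorescence was read at 560/590 nm. IC50 was obtained by non-linear regression.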"}, "[2]": {"assay": "Anti-proliferative activity against human AR230 cells assessed as cell viability measured after 72 hrs by Cell-Titer assay", "assay_type": "functional, cell-based", "summary_of_the_method": "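AR230 cells were maintained in RPMI-1640 with 10% FBS, 2 mM L-glutamine and 1 μM imatinib. Cells were plated in 96-well plates and dosed after 24 h, with 0.5% DMSO as vehicle. CellTiter-Blue fluorescence was read at 560/590 nm after 72 h. IC50 by non-linear regression.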"}, "BV-173": {"system": "BV-173", "assay": "Anti-proliferative activity against human BV-173 cells assessed as cell viability measured after 72 hrs by Cell-Titer assay", "assay_type": "functional, cell-based", "conditions": "BV-173, 72 h", "summary_of_the_method": "as §2"}, "[3]": {"biological_target": "T1, Protein deacetylase HDAC6 (Homo sapiens)", "assay": "Inhibition of HDAC6 in human MV4-11 cells assessed as increase in acetylation of alpha tubulin at 0.25 uM by Western blot analysis", "assay_type": "cell-based", "summary_of_the_method": "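MV4-11 cells incubated with compound for 6 h (0.25–1 μM range), then lysed in RIPA buffer. Lysates were BCA-quantified and run on 4–20% SDS-PAGE, then transferred to nitrocellulose and blocked in 5% milk/PBST. Primary anti-acetyl-α-tubulin mouse monoclonal and HSC70 (1:1000) were applied overnight at 4 °C, followed by HRP anti-mouse (1:5000) and ECL detection.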"}, "HeLa": {"system": "HeLa", "assay": "Anti-proliferative activity against human HeLa cells assessed as cell viability measured after 72 hrs by Cell-Titer assay", "assay_type": "functional, cell-based", "summary_of_the_method": "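HeLa cells grown in DMEM with 10% FBS were plated in 96-well plates. After 24 h they were treated with compound or 0.5% DMSO vehicle. CellTiter-Blue was added at 72 h and read at 560/590 nm fluorescence. IC50 from non-linear regression.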"}, "[4]": {"biological_target": "T1, Protein deacetylase HDAC6 (Homo sapiens)", "assay": "Inhibition of HDAC6 in human HeLa cells assessed as acetylation of alpha tubulin accumulation at 2 uM by DAPI staining based immunofluorescent assay", "assay_type": "cell-based", "summary_of_the_method": "as §1"}, "MV4-11": {"system": "MV4-11", "assay": "Anti-proliferative activity against human MV4-11 cells assessed as cell viability measured after 72 hrs by Cell-Titer assay", "assay_type": "functional, cell-based", "conditions": "MV4-11, 72 h", "summary_of_the_method": "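MV4-11 cells grown in IMDM with 10% FBS were plated in 96-well plates. After 24 h, compounds or vehicle (0.5% DMSO) were added. After 72 h, CellTiter-Blue was added and fluorescence was read at 560/590 nm. IC50 came from non-linear regression.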"}, "[5]": {"assay": "Anti-proliferative activity against human MRC9 cells assessed as cell viability measured after 72 hrs by Cell-Titer assay", "assay_type": "functional, cell-based", "conditions": "MRC9, 72 h", "summary_of_the_method": "as §2"}, "RPMI-8226": {"system": "RPMI-8226", "assay": "Anti-proliferative activity against human RPMI-8226 cells assessed as cell viability measured after 72 hrs by Cell-Titer assay", "assay_type": "functional, cell-based", "conditions": "RPMI-8226, 72 h", "summary_of_the_method": "as §2"}, "MOLM-13": {"system": "MOLM-13", "assay": "Anti-proliferative activity against human MOLM-13 cells assessed as cell viability measured after 72 hrs by Cell-Titer assay", "assay_type": "functional, cell-based", "conditions": "MOLM-13, 72 h", "summary_of_the_method": "as §2"}, "U-87 MG": {"system": "U-87 MG", "assay": "Anti-proliferative activity against human U87G cells assessed as cell viability measured after 72 hrs by Cell-Titer assay", "assay_type": "functional, cell-based, U-87MG ATCC", "summary_of_the_method": "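U87G cells grown in EMEM with 10% FBS were plated in 96-well plates and dosed after 24 h, with 0.5% DMSO as vehicle. CellTiter-Blue read-out at 560/590 nm fluorescence after 72 h. IC50 by non-linear regression.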"}, "Jurkat": {"system": "Jurkat", "assay": "Anti-proliferative activity against human Jurkat cells assessed as cell viability measured after 72 hrs by Cell-Titer assay", "assay_type": "functional, cell-based", "summary_of_the_method": "as §2"}, "OCI-AML-3": {"system": "OCI-AML-3", "assay": "Anti-proliferative activity against human AML-3 cells assessed as cell viability measured after 72 hrs by Cell-Titer assay", "assay_type": "functional, cell-based", "conditions": "OCI-AML-3, 72 h", "summary_of_the_method": "as §2"}}, "note": "The source made the active and inactive calls. The rule behind the calls is not given here."}
{"smiles": "O=C(CCCCCCNC(=O)c1cnc(N(c2ccccc2)c2ccccc2Cl)nc1)NO", "note": "[CITARINOSTAT]", "values": [{"measurement": "Activity", "setting": "[1]", "result": "inactive"}, {"measurement": "IC50", "setting": "MM1.S", "result": 1600, "unit": "nM"}, {"measurement": "IC50", "setting": "[2]", "result": 4300, "unit": "nM"}, {"measurement": "IC50", "setting": "BV-173", "result": 900, "unit": "nM"}, {"measurement": "Activity", "setting": "[3]", "result": "Active"}, {"measurement": "IC50", "setting": "HeLa", "result": 7000, "unit": "nM"}, {"measurement": "Activity", "setting": "[4]", "result": "inactive"}, {"measurement": "IC50", "setting": "MV4-11", "result": 1200, "unit": "nM"}, {"measurement": "IC50", "setting": "[5]", "result": 30400, "unit": "nM"}, {"measurement": "IC50", "setting": "RPMI-8226", "result": 6500, "unit": "nM"}, {"measurement": "IC50", "setting": "MOLM-13", "result": 13500, "unit": "nM"}, {"measurement": "IC50", "setting": "U-87 MG", "result": 9100, "unit": "nM"}, {"measurement": "IC50", "setting": "Jurkat", "result": 1200, "unit": "nM"}, {"measurement": "IC50", "setting": "OCI-AML-3", "result": 7700, "unit": "nM"}]}
{"smiles": "O=C(NO)c1ccc(CN(Cc2cccnc2)S(=O)(=O)c2cc(F)c(F)c(F)c2F)cc1", "values": [{"measurement": "Activity", "setting": "[1]", "result": "inactive"}, {"measurement": "IC50", "setting": "MM1.S", "result": 700, "unit": "nM"}, {"measurement": "IC50", "setting": "[2]", "result": 1500, "unit": "nM"}, {"measurement": "IC50", "setting": "BV-173", "result": 1700, "unit": "nM"}, {"measurement": "Activity", "setting": "[3]", "result": "Active"}, {"measurement": "IC50", "setting": "HeLa", "result": 3500, "unit": "nM"}, {"measurement": "Activity", "setting": "[4]", "result": "Active"}, {"measurement": "IC50", "setting": "MV4-11", "result": 600, "unit": "nM"}, {"measurement": "IC50", "setting": "[5]", "result": "> 50000", "unit": "nM"}, {"measurement": "IC50", "setting": "RPMI-8226", "result": 700, "unit": "nM"}, {"measurement": "IC50", "setting": "MOLM-13", "result": 2000, "unit": "nM"}, {"measurement": "IC50", "setting": "U-87 MG", "result": 2000, "unit": "nM"}, {"measurement": "IC50", "setting": "Jurkat", "result": 1900, "unit": "nM"}, {"measurement": "IC50", "setting": "OCI-AML-3", "result": 3300, "unit": "nM"}]}
